Measured values taken from ChEMBL document CHEMBL1122828, “Resolution and absolute configuration of the potent dopamine agonist N,N-diethyl-N'-[(3 alpha, 4a alpha, 10a beta)-1,2,3,4,4a,5,10,10a- -octahydro-6-hydroxy-1-propyl-3-benzo[g]quinolinyl]sulfamide” (J Med Chem, 1985).

What was measured:
[1] = molecular target: T1, Dopamine receptor (Bos taurus, UniProt Q95136+P20288); experiment: In vitro inhibitory activity was evaluated against [3H]dopamine (DA) calf caudate dopamine receptor; type: protein assay
How it was run: (§1)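 Radioligand displacement used brain homogenates. Four to six test concentrations were each incubated in triplicate. IC50 in nM came from weighted regression analysis.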

[2] = molecular target: T2, Adrenergic receptor alpha-1 (Rattus norvegicus, UniProt P15823+P23944+P43140); experiment: In vitro inhibitory activity was evaluated against,[3H]WB 4101 whole rat brain alpha 1-adrenoceptor; how it was run: as §1
T2 sequence (P15823 whole entry): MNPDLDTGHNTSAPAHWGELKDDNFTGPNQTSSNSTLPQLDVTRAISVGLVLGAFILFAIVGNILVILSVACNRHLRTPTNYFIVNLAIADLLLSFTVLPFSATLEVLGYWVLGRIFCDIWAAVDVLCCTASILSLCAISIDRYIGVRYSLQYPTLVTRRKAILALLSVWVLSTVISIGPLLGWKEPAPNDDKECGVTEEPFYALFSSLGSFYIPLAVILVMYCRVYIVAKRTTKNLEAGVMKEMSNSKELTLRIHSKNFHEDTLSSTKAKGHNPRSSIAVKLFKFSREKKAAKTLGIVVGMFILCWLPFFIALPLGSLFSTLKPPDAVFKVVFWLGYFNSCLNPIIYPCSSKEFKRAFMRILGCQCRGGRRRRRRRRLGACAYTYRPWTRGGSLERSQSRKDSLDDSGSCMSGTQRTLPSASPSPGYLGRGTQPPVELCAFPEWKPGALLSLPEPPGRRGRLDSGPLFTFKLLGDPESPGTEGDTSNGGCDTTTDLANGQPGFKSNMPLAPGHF
T2 sequence (P23944 whole entry): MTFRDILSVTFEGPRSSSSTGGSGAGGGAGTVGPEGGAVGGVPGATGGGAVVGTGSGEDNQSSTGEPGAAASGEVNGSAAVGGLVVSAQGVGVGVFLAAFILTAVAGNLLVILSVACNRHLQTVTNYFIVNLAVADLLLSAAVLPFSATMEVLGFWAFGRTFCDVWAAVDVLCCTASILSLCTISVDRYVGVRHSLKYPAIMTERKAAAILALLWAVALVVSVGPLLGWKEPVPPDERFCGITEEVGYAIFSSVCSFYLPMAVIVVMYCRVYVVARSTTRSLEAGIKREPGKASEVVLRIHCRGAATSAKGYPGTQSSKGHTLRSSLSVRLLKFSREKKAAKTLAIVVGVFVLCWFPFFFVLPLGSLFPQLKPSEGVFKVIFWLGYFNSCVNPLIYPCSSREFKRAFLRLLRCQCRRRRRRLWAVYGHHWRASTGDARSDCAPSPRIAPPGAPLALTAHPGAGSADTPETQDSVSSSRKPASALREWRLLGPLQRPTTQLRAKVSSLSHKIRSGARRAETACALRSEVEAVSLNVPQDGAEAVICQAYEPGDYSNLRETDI
T2 sequence (P43140 whole entry): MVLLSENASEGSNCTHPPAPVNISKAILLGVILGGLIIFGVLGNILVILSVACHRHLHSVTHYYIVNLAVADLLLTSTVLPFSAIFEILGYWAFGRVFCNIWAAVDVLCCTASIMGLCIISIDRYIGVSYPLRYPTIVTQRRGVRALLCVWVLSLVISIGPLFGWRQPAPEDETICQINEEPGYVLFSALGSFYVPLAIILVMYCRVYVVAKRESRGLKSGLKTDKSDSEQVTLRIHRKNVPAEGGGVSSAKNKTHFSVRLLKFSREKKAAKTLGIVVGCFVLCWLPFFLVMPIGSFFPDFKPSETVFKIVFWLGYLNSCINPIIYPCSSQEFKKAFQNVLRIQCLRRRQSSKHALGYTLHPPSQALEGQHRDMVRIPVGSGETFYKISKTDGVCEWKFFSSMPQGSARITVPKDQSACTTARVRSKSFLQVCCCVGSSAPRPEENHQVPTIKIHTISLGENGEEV

[3] = molecular target: T3, Adrenergic receptor alpha-2 (Rattus norvegicus, UniProt P22086+P19328+P22909); experiment: In vitro inhibitory activity was evaluated against,[3H]clonidine (Clon) rat brain minus cerebellum Alpha-2 adrenergic receptor; type: tissue-based; how it was run: as §1
T3 sequence (P22086 whole entry): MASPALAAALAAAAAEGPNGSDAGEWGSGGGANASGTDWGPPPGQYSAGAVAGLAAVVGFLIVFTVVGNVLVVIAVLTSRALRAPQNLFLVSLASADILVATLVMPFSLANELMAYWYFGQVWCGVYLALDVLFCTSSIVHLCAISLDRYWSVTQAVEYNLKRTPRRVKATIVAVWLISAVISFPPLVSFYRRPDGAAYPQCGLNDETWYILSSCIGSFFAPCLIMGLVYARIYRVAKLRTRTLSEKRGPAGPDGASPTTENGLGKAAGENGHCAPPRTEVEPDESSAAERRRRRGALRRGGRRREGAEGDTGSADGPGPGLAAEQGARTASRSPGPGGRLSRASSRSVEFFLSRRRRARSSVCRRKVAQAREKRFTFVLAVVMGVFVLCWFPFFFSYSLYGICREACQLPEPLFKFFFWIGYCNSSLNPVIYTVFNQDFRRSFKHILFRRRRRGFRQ
T3 sequence (P19328 whole entry): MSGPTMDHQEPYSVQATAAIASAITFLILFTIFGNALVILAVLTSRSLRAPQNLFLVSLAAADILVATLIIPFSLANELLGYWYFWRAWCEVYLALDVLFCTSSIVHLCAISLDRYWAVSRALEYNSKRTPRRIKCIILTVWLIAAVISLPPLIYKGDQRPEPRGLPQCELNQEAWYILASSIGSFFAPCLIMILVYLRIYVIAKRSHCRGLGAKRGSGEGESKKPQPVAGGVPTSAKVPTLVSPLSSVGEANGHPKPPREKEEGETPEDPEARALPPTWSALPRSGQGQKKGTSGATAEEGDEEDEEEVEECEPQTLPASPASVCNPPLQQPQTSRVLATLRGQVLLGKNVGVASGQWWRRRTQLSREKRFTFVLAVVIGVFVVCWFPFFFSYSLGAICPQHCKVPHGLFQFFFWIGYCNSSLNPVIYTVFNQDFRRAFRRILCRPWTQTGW
T3 sequence (P22909 whole entry): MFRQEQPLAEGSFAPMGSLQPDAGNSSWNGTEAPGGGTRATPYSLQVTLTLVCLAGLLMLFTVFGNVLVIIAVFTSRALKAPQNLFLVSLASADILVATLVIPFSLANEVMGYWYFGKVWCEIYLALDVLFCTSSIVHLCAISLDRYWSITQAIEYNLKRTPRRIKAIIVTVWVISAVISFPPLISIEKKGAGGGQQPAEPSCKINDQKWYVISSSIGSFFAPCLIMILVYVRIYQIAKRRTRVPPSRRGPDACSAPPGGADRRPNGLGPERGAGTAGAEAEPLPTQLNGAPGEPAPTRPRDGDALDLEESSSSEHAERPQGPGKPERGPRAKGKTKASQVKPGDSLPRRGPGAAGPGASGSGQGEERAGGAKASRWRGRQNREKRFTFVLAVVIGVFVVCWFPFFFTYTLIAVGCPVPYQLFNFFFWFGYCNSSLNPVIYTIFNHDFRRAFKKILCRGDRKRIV

[4] = test system: Rattus norvegicus; experiment: Compound was evaluated for the in vivo inhibition of basal prolactin secretion for a time 4 hr after injection in male rats; type: functional; conditions: read-out: ID50 (the source's name)
How it was run: (§2)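 Adult male SIV 50 rats were housed singly from the day before, with light from 4 a.m. to 6 p.m. They got a single sc injection and were decapitated 4 h later. Trunk blood was taken and serum pooled from 3 rats per group, with 1–3 groups per dose. Prolactin was measured by double-antibody RIA against NIH rat Prl RP-1. The dose giving a 50% fall in serum prolactin was estimated graphically.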

[5] = molecular target: T1, Dopamine receptor; experiment: In vitro inhibitory activity was evaluated against [3H]spiperone calf caudate (SPC) dopamine receptor; type: protein assay; how it was run: as §1
[6] = molecular target: Serotonin (5-HT) receptor; experiment: In vitro inhibitory activity was evaluated against,[3H]serotonin (5-HT) whole rat brain serotonin receptor
[7] = molecular target: T1, Dopamine receptor; experiment: In vitro inhibitory activity was evaluated against,[3H]spiperone calf caudate (SPC) dopamine receptor; type: protein assay; how it was run: as §1
[8] = molecular target: Serotonin (5-HT) receptor; experiment: In vitro inhibitory activity was evaluated against,[3H]spiperone rat frontal cortex (SPFC) serotonin receptor; type: tissue-based
[9] = molecular target: T1, Dopamine receptor; experiment: In vitro inhibitory activity was evaluated against,[3H]dopamine (DA),calf caudate dopamine receptor; type: protein assay; how it was run: as §1
[10] = test system: Rattus norvegicus; experiment: Compound was evaluated for the in vivo inhibition of basal prolactin for a time 4 hr after injection in male rats; type: functional; how it was run: as §2
[11] = test system: Rattus norvegicus; experiment: Compound was evaluated for the in vivo inhibition of basal prolactin secretion for a time 60 min after injection in male rats; type: functional; conditions: 1 h, read-out: ID50 (the source's name)
[12] = test system: Rattus norvegicus; experiment: Compound was evaluated for the in vivo inhibition of basal prolactin secretion for a time 30 min after injection in male rats; type: functional; conditions: 0.5 h, read-out: ID50 (the source's name)

SMILES | IC50 [1] [µM] | IC50 [2] [µM] | IC50 [3] [µM] | IC50 [5] [µM] | IC50 [7] [µM] | IC50 [9] [µM] | ED50 [4] [mg/kg] | IC50 [6] [µM] | IC50 [8] [µM] | ED50 ([10]; Rattus norvegicus, 4 h, read-out: ID50 (the source's name)) [mg/kg] | ED50 [11] [mg/kg] | ED50 [12] [mg/kg] | ID50 [10] [mg/kg]
CCN(CC)S(=O)(=O)N[C@H]1C[C@@H]2c3cccc4[nH]cc(c34)C[C@H]2N(C)C1 [ETISULERGINE] | – | 3.3 | 0.48 | – | 0.025 | 0.12 | – | > 5 | 0.026 | 0.0014 | – | – | –
CN1CCc2cccc3c2[C@H]1Cc1ccc(O)c(O)c1-3 [APOMORPHINE] | – | 7.75 | – | – | – | – | > 10 | > 10 | 4.5 | – | 0.081 | 0.058 | –

The next lines start with results.

IC50 [1] [µM] | IC50 [2] [µM] | IC50 [3] [µM] | IC50 [5] [µM] | IC50 [7] [µM] | IC50 [9] [µM] | SMILES | ED50 [4] [mg/kg] | IC50 [6] [µM] | IC50 [8] [µM] | ED50 ([10]; Rattus norvegicus, 4 h, read-out: ID50 (the source's name)) [mg/kg] | ED50 [11] [mg/kg] | ED50 [12] [mg/kg] | ID50 [10] [mg/kg]
> 100 | > 10 | > 10 | > 10 | – | – | CCCN1CC(NS(=O)(=O)N(CC)CC)CC2Cc3c(O)cccc3CC21 (stereo in doubt; (+)1) [QUINAGOLIDE] | > 3 | – | – | – | – | – | –
– | 7.8 | 5.6 | – | 0.048 | 0.19 | CCCN1CC(NS(=O)(=O)N(CC)CC)CC2Cc3c(O)cccc3CC21 (racemic) [QUINAGOLIDE] | – | – | – | – | – | – | 0.005
– | 6 | 7.4 | – | 0.019 | 0.075 | CCCN1CC(NS(=O)(=O)N(CC)CC)CC2Cc3c(O)cccc3CC21 (stereo in doubt; -1) [QUINAGOLIDE] | – | – | – | – | – | – | 0.0018
